Results reported in ChEMBL document CHEMBL5032534, “COUPY Coumarins as Novel Mitochondria-Targeted Photodynamic Therapy Anticancer Agents” (J Med Chem, 2021).
Each block holds one compound with its values, some of them ahead of it. Calls of active or inactive are those of the source. No cut-off for these calls is given here.

Columns and labels:
[1] = Drug uptake in human HeLa cells at 0.5 uM incubated for 30 mins by confocal microscopic analysis; type: ADME, cell-based; details: 0.5 h
Summary of the method: (§1)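 HeLa cells in high-glucose DMEM with 10% fetal calf serum were seeded on glass-bottom dishes for 24 h, then loaded with compound for 30 min at 37 °C. They were washed three times with DPBS and kept in phenol-red-free low-glucose DMEM. Live cells were imaged by confocal microscopy at 37 °C with 5% CO2, excited at 561 nm, with emission collected from 570 to 670 nm.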

HeLa [2] = test: Induction of apoptosis in human HeLa cells assessed as increase in necrotic cells at 5 uM incubated for 30 mins in dark measured after 24 hrs by Annexin V-FITC/ Propidium iodide staining based flow cytometry analysis; type: functional, cell-based; details: time 24.5 hrs
Summary of the method: (§2)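 HeLa cells were seeded at 1.5 × 10^5/well overnight and treated for 0.5 h, with or without 1 h visible-light irradiation, followed by 24 h recovery. Cells were trypsinized, resuspended in binding buffer, labelled with FITC-Annexin V and propidium iodide for 15 min at room temperature in the dark, and analysed by flow cytometry. Cisplatin (30 μM) served as positive control.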

HeLa [3] = test: Induction of ROS generation in human HeLa cells at 5 uM incubated for 1 hr in dark followed by irradiation with visible light for 1 hr under hypoxic condition in presence of NaN3 by DCFH-DA staining based flow cytometric analysis; type: functional, cell-based; details: time 2.0 hrs
Summary of the method: (§3)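 HeLa cells were seeded at 2 × 10^4/well for 24 h under 21% or 2% O2. They were co-treated with 5 μM compound plus a scavenger, which stayed present throughout: NAC 5 mM, NaN3 5 mM, mannitol 50 mM, tiron 5 mM, sodium pyruvate 10 mM or Trolox 0.1 mM. Cells were held 1 h dark, then 1 h under visible light, stained 30 min with 10 μM DCFH-DA, trypsinized and analysed by flow cytometry. At least two independent experiments, n = 3.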

HeLa [4] = test: Induction of ROS generation in human HeLa cells at 5 uM incubated for 1 hr in dark followed by irradiation with visible light for 1 hr under normoxic condition in presence of Trolox by DCFH-DA staining based flow cytometric analysis; type: functional, cell-based; details: time 2.0 hrs; summary of the method: as §3
HeLa [5] = test: Effect on cell cycle distribution in human HeLa cells assessed as reduction in G1 phase population at 5 uM preincubated for 30 mins in dark followed by light irradiation for 1 hr by RNase/propidium iodide staining based FACS analysis; type: functional; details: time 1.5 hrs
Summary of the method: (§4)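 HeLa cells were seeded at 1.5 × 10^5/well and treated for 0.5 h, with or without 1 h visible-light irradiation, followed by 24 h recovery. Cells were fixed in ice-cold 70% ethanol for 1 h and stained with PI (40 μg/mL) plus RNase (1 μg/mL) for 30 min at 310 K. Analysis was by flow cytometry in the FL2-A channel. At least two independent experiments, n = 3.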

HeLa [6] = test: Induction of apoptosis in human HeLa cells assessed as increase in early apoptotic cells at 5 uM preincubated for 30 mins in dark followed by irradiation for 1 hr and measured after 24 hrs by Annexin V-FITC/ Propidium iodide staining based flow cytometry analysis; type: functional, cell-based; details: time 25.5 hrs; summary of the method: as §2
HeLa [7] = test: Induction of autophagy in human HeLa cells […] pretreated with wortmannin for 1 hr followed by irradiation schedule for 1 hr by MDC staining based confocal microscopic analysis; type: functional
HeLa [8] = test: Induction of ROS generation in human HeLa cells assessed as increase in intracellular ROS level at 5 uM incubated for 1 hr in dark followed by irradiation with visible light for 1 hr under hypoxic condition by DCFH-DA staining based flow cytometric analysis; type: functional, cell-based; details: time 2.0 hrs; summary of the method: as §3
HeLa [9] = test: Induction of superoxide anion generation in human HeLa cells assessed as increase in DHE fluorescence at 5 uM incubated for 1 hr in dark followed by irradiation with visible light for 1 hr under hypoxic condition in presence of tiron by DHE staining based flow cytometric analysis; details: time 2.0 hrs
[10] = Drug uptake in mitochondria of human HeLa cells assessed as drug accumulation at 0.5 uM measured after 30 mins by confocal microscopic analysis; type: ADME; details: 0.5 h; summary of the method: as §1
HeLa [11] = test: Induction of ROS generation in human HeLa cells at 5 uM incubated for 1 hr in dark followed by irradiation with visible light for 1 hr under normoxic condition in presence of 5 mM NAC by DCFH-DA staining based flow cytometric analysis; type: functional, cell-based; details: time 2.0 hrs; summary of the method: as §3
[12] = Drug uptake in nucleolus of human HeLa cells assessed as drug accumulation at 0.5 uM measured after 30 mins by confocal microscopic analysis; type: ADME, subcellular; details: 0.5 h; summary of the method: as §1
HeLa [13] = test: Induction of mitochondrial membrane potential loss in human HeLa cells at 5 uM measured after 24 hrs by JC-1 dye-based flow cytometric analysis; type: functional, cell-based
Summary of the method: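 HeLa cells were seeded at 1.5 × 10^5 in 12-well plates for 24 h and treated for 24 h. Vehicle control held 0.4% DMSO and antimycin A (50 μM) served as positive control. Cells were stained with JC-1 (1 μM, 20 min) and analysed by flow cytometry (10^4 events; ex 488 nm; green 530 nm and red 585 nm channels). At least two independent experiments.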

HeLa [14] = test: Induction of autophagy in human HeLa cells assessed as increase in MDC-positive autophagic vesicles at 5 uM preincubated for 30 mins followed by light irradiation for 1 hr and further incubated for 6 hrs in drug-free medium by MDC staining based confocal microscopic analysis; type: functional, cell-based; details: time 1.5 hrs
Summary of the method: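 HeLa cells were seeded at 1.5 × 10^4 cells/cm2 in chamber slides and given 0.5 h compound incubation, then 1 h visible-light irradiation. Medium was replaced for a 6 h recovery. Cells were stained with monodansylcadaverine (0.05 mM in PBS, 10 min, 310 K) and imaged by confocal microscopy (ex 405 nm). Vacuoles were counted in at least 10 cells from two experiments. Controls were starvation in EBSS for 2 h and resveratrol 50 μM for 2 h.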

HeLa [15] = test: Induction of ROS generation in human HeLa cells at 5 uM incubated for 1 hr in dark followed by irradiation with visible light for 1 hr under hypoxic condition in presence of 5 mM NAC by DCFH-DA staining based flow cytometric analysis; type: functional, cell-based; details: time 2.0 hrs; summary of the method: as §3
HeLa [16] = test: Effect on cell cycle distribution in human HeLa cells at 5 uM incubated for 30 mins in dark by RNase/propidium iodide staining based FACS analysis; type: functional; summary of the method: as §4
HeLa [17] = test: Induction of ROS generation in human HeLa cells at 5 uM incubated for 1 hr in dark followed by irradiation with visible light for 1 hr under hypoxic condition in presence of Trolox by DCFH-DA staining based flow cytometric analysis; type: functional, cell-based; details: time 2.0 hrs; summary of the method: as §3
HeLa [18] = test: Induction of ROS generation in human HeLa cells at 5 uM incubated for 1 hr in dark followed by irradiation with visible light for 1 hr under hypoxic condition in presence of NaPyr by DCFH-DA staining based flow cytometric analysis; type: functional, cell-based; details: time 2.0 hrs; summary of the method: as §3
[19] = Induction of singlet oxygen generation in air-saturated DCM solution assessed as reduction in 1,3-diphenylisobenzofuran absorption irradiated with 505 nanometer green light by DPBF-based assay; type: functional
[20] = Drug uptake in mitochondria of human HeLa cells assessed as drug accumulation at 5 uM measured after 30 mins by confocal microscopic analysis; type: ADME; details: 0.5 h; summary of the method: as §1
[21] = Drug uptake in human HeLa cells at 5 uM incubated for 30 mins by confocal microscopic analysis; type: ADME, cell-based; details: 0.5 h; summary of the method: as §1
[22] = Drug uptake in nucleolus of human HeLa cells assessed as drug accumulation at 5 uM measured after 30 mins by confocal microscopic analysis; type: ADME, subcellular; details: 0.5 h; summary of the method: as §1

Drug uptake [1]: Active | Drug uptake [10]: Active | Drug uptake [12]: Active
Compound: CCN(CC)c1ccc2c(c1)O/C(=C(/C#N)c1cc[n+](C)cc1)C=C2C
Activity (HeLa [2]): Active | Activity (HeLa [3]): Active | Activity (HeLa [4]): inactive | Activity (HeLa [5]): Active | Activity (HeLa [6]): Active | Activity (HeLa [7]): inactive | Activity (HeLa [8]): inactive | Activity (HeLa [9]): Active | Activity (HeLa [11]): inactive | Activity (HeLa [13]): inactive | Activity (HeLa [14]): Active | Activity (HeLa [15]): inactive | Activity (HeLa [16]): inactive | Activity (HeLa [17]): Active | Activity (HeLa [18]): Active | Activity [19]: Active

Drug uptake [20]: Not Active | Drug uptake [21]: Active | Drug uptake [22]: Active
Compound: CCN(CC)c1ccc2c(c1)O/C(=C(/C#N)c1ccncc1)C=C2C
